The values below come from ChEMBL document CHEMBL4145613, “Succinimide-Based Conjugates Improve IsoDGR Cyclopeptide Affinity to αvβ3 without Promoting Integrin Allosteric Activation” (J Med Chem, 2018).

Structures are written as SMILES. Calls of active or inactive are those of the source. The rule behind the calls is not given here. Numbered stars: 1 amine (or outer) side, 2 acyl side, 3 side chain; on linkers, the order of the positions; unused ones are H or OH. Bridge positions count the residues as written; N and C are the ends. Square brackets hold non-standard residues; d marks the D form. Peptide text beside a SMILES is read from it. * marks the point of attachment. X2 = O=C(O)CN1CCN(CC(=O)O)CCN(CC(=O)NCCN2C(=O)CC(*)C2=O)CC1; X1 = NC(=O)[C@H]1CC[C@H](CN2C(=O)CC(*)C2=O)CC1; Succinimide(1-Et,3-yl) = CCN1C(=O)CC(*)C1=O; βAsp = O=C(O)[C@H](CC(=O)[*:2])N[*:1] A value given as a limit tells only on which side of the number the result lay.

Series [1] addresses T1, Integrin alpha-V/beta-3 (Homo sapiens, UniProt P05106+P06756). Put plainly: Allosteric activation of integrin alphaVbeta3 receptor in human MSR3 […] assessed as increase in anti-beta3 LIBS integrin antibody AP5 binding at 500 uM incubated for 90 mins by flow cytometry. The note with it: 1.5 h. The class given is cell-based.
For series [2], the target named is T1, Integrin alpha-V/beta-3. Put plainly: Binding affinity to integrin alphaVbeta3 receptor in human MSR3 cell membranes incubated for 2 hrs by Tr-NOESY NMR spectroscopy.
Series [3] addresses T1, Integrin alpha-V/beta-3. Put plainly: Allosteric activation of integrin alphaVbeta3 receptor in human MSR3 […] assessed as increase in anti-beta3 LIBS integrin antibody AP5 binding at 5 uM incubated for 90 mins by flow cytometry. The format is cell-based. The note with it: 1.5 h. Background: In flow cytometry, cells or beads pass a laser one at a time.
Series [4] has as its target T1, Integrin alpha-V/beta-3. Description: Binding affinity to integrin alphaVbeta3 receptor in human MSR3 cell membranes assessed as change in STD spectra incubated for 2 hrs by NMR spectroscopy relative to untreated control. The method, boiled down:
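Saturation transfer difference NMR used ligand at 1 mM with native membranes prepared from MSR3 melanoma cells (75-125 x10^6 cells). These cells express high αvβ3, as checked by FACS. Ligand protons nearest the receptor were identified from transferred saturation.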

Series [5] concerns the target T1, Integrin alpha-V/beta-3. Description: Binding affinity to human integrin alphaVbeta3 receptor using acetyl-CisoDGRCGVRSSSRTPSDKY-bio probe and streptavidin-peroxidase conjugate incubated for 3 hrs by competitive binding assay. The format is protein-complex assay. In outline: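 Ki reported with its standard error from several independent experiments, each run in duplicate. Groups were compared by one-way ANOVA with Dunnett's post-test.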

The target in series [6] is T1, Integrin alpha-V/beta-3. Put plainly: Binding affinity to integrin alphaVbeta3 receptor in EDTA pre-treated human MSR3 cell membranes incubated for 2 hrs by Tr-NOESY NMR spectroscopy. The method, boiled down:
(§1)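 Ligand (1 mM) NMR-observed with native membranes prepared from human melanoma MSR3 cells (75-125 x10^6 cells), whose high αvβ3 expression was confirmed by FACS. Line 1 used saturation transfer difference (STD) to map the ligand protons closest to the receptor. Line 2 used transferred NOE, comparing NOEs with and without membranes.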

Series [7] has as its target T1, Integrin alpha-V/beta-3. Put plainly: Binding affinity to integrin alphaVbeta3 receptor in EDTA pre-treated human MSR3 cell membranes incubated for 2 hrs by NMR spectroscopy. The method, boiled down:
as §1

For series [8], the target named is T1, Integrin alpha-V/beta-3. Description: Allosteric activation of integrin alphaVbeta3 receptor in human MSR3 […] assessed as increase in monoclonal antibody LM609 binding at 500 uM incubated for 90 mins by flow cytometry. The note with it: 1.5 h. The format is cell-based.

With `N=C(N)NCCC[C@@H]1NC(=O)CNC(=O)C[C@@H](C(=O)O)NC(=O)CNC(=O)[C@H](CS)NC(c2ccccc2)C(=O)NC1=O` (stereo not given in full), the Activity result in series [1] is given as “Not Active”.
Take `N=C(N)NCCC[C@@H]1NC(=O)CNC(=O)C[C@@H](C(=O)O)NC(=O)[C@H](CS)NCC(=O)NC(=O)C(c2ccccc2)NC1=O` (stereo not given in full): the Activity entry in series [1] is “Not Active”.
On to `CCN1C(=O)CC(SC[C@@H]2NC(=O)CNC(=O)[C@H](CCCNC(=N)N)NC(=O)CNC(=O)C[C@@H](C(=O)O)NC(=O)CNC2=O)C1=O` (stereo not given in full) (GRGC(Succinimide(1-Et,3-yl))GD-OH; lactam N-6), for which the Activity entry was “Not Active” in series [1], over 50% in series [2], “Not Active” in series [3] and over 50% in series [4]. In series [5], this compound had an inhibitory constant (Ki) of 0.0265 µM.
In the case of `N=C(N)NCCC[C@@H]1NC(=O)CNC(=O)C[C@@H](C(=O)O)NC(=O)CNC(=O)[C@H](CSC2CC(=O)N(C[C@H]3CC[C@H](C(N)=O)CC3)C2=O)NC(=O)CNC1=O` (stereo not given in full) (GRGC(X1)GD-OH; lactam N-6), the result in series [6] and in series [7] was inactive. Moreover, the Activity result in series [1] was “Not Active”; in series [2] it was over 50%; in series [3], “Not Active”; in series [4], over 50%. Moreover, the Ki in series [5] was found to be 0.0199 µM.
Take `N=C(N)NCCC[C@@H]1NC(=O)CNC(=O)C[C@@H](C(=O)O)NC(=O)CNC(=O)[C@H](CSC2CC(=O)N(CCNC(=O)CN3CCN(CC(=O)O)CCN(CC(=O)O)CC3)C2=O)NC(=O)CNC1=O` (stereo not given in full) (GRGC(X2)GD-OH; lactam N-6): the Activity result in series [1] and in series [3] was “Not Active” each time. The compound further registered a Ki in series [5] of 0.0216 µM.
Consider `N=C(N)NCCC[C@@H]1NC(=O)CNC(=O)C[C@@H](C(=O)O)NC(=O)[C@H](CS)NC(=O)CNC1=O` (GRGCD-OH; lactam N-5), for which, in series [1], the Activity entry is on record as “Not Active”.
With `N=C(N)NCCC[C@@H]1NC(=O)CNC(=O)C[C@@H](C(=O)O)NC(=O)CNC(=O)[C@H](CS)NC(=O)CNC1=O` (GRGCGD-OH; lactam N-6), the Activity entry in series [1] and in series [8] was “Not Active” throughout.
Take `N=C(N)NCCC[C@@H]1NC(=O)CNC(=O)C[C@@H](C(=O)O)NC(=O)[C@H](CS)NC(=O)CNC(=O)CNC1=O` (GRGGCD-OH; lactam N-6): in series [1], the Activity result is given as “Not Active”.
`N=C(N)NCCC[C@@H]1NC(=O)CNC(=O)[C@H](CC(=O)O)NC(=O)[C@@H](N)CSSC[C@@H](C(=O)O)NC1=O` (H-CDGRC-OH; disulfide 1-5): the outcome in series [2] and in series [4] was inactive.
As to `N=C(N)NCCC[C@@H]1NC(=O)CNC(=O)C[C@@H](C(=O)O)NC(=O)[C@@H](N)CSSC[C@@H](C(=O)O)NC1=O` (H-C[βAsp]GRC-OH; disulfide 1-5), the Activity entry in series [1] is “Not Active”.
Compound `N=C(N)NCCC[C@@H]1NC(=O)[C@H](CS)NC(=O)[C@@H](Cc2ccccc2)NC(=O)[C@H](CC(=O)O)NC(=O)CNC1=O` (cyclo(RGD[dF]C)) showed a Ki in series [5] of 0.0063 µM.

By Ki is commonly meant the dissociation constant of the complex between target and ligand, obtained from inhibition or displacement. The low end stands for tighter binding, the high end for weaker binding.
